Reference: PubChem BioAssay AID652204 (Vanderbilt Specialized Chemistry Center, 2013)
Active and inactive are the calls of the source. The rule behind the calls is not given here.

Target: Metabotropic glutamate receptor 4 (Rattus norvegicus) (UniProt P31423)
Test: glutamate potency shift at rat mGlu4 – cell-based, CHO, Gqi5, Fluo4 calcium, selectivity assay for mGlu5 silent allosteric modulator project (AID 652204)
Conditions: CHO rmGlu4/Gqi5, Fluo4 calcium mobilization, glutamate CRC
Outline: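 Material: CHO cells expressing rat mGlu4 together with Gqi5; technique: Fluo4 calcium-dye fluorescence; medium: HEPES-buffered HBSS with probenecid, pH 7.4; incubation: 37 °C 60-min dye-loading, compound 20 s, glutamate 80 s; also added: glutamate, 9-point concentration series, 10 nM–1 mM final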

Metabotropic glutamate receptor 4 (Rattus norvegicus), sequence (P31423 whole entry, looked up): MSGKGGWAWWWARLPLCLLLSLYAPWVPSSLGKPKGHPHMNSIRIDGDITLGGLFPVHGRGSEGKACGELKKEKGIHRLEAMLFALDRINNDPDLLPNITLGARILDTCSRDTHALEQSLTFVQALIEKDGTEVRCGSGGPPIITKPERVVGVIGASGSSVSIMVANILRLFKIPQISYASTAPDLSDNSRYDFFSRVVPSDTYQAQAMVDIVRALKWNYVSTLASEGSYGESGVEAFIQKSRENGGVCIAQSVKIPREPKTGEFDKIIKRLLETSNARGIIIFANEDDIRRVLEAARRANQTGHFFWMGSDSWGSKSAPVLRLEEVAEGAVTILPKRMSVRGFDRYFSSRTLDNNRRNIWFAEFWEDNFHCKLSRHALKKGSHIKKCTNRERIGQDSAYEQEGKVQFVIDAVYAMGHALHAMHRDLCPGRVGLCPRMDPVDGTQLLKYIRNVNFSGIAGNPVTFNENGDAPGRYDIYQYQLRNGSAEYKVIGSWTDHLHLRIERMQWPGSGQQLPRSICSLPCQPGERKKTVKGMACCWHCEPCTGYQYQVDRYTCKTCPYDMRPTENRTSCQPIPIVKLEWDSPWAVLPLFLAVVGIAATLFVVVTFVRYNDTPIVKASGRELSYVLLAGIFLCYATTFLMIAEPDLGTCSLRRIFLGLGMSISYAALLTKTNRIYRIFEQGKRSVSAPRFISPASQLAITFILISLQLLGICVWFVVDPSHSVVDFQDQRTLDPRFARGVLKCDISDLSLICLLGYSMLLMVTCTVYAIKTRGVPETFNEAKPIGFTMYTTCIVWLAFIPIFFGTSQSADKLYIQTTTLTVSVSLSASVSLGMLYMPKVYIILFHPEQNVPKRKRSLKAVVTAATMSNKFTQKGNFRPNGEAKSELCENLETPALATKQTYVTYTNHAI

Structure (SMILES): O=C(c1ccc(C#Cc2cccc(F)c2)cn1)N1CC2CC2C1 (configuration not stated)
- glutamate EC50 in presence of 10 uM compound: inactive
- fold shift (measured here: glutamate EC50 fold shift, at 10 µM): 1.23
